Paper PMC3114295 (Pain, 2011)
pKi: −log10 of the molar value.

Assays:
[1] = test system: male Sprague Dawley rats; assay: Bradykinin-induced thermal hyperalgesia, paw withdrawal latency; type: in vivo; details: rat hindpaw i.pl., JA-2 5 μM 25 μl 30 min before BK 0.1 μM 25 μl; n=6-10
How it was run: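 Male Sprague-Dawley rats (200-250 g), tested in the light phase after 30 min acclimation. Blinded Hargreaves thermal latency, with baseline set near 10 s and a 20 s cutoff, taken as the mean of triplicate readings at least 30 s apart. Intraplantar s.c. vehicle (50% DMSO/0.9% saline) or test compound (5 μM), 25 μl; latency read 30 min later. BK (0.1 or 1 μM, 25 μl) then injected into the same paw; latency read at 5 min.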

[2] = biological target: EP24.15; details: read-out: Ki for inhibiting EP24.15; cited from earlier work
[3] = test system: EP24.16; details: EP24.15 preferentially over EP24.16; cited from earlier work
[4] = prolonged incubation in various tissues; cited from earlier work
[5] = cited from earlier work

**Q.** With `C[C@H](NC(CCc1ccccc1)C(=O)O)C(=O)NC(C)(C)C(=O)N[C@@H](Cc1ccc(O)cc1)C(=O)Nc1ccc(C(=O)O)cc1` (stereo partly drawn) [JA-2] as the molecule, how does the “effect on response to sub-threshold BK (0.1 μM), thermal hyperalgesia” value [1] read?
**A.** Its value is “resulted in a nociceptive response”.

**Q.** What about the pKi [2] of the same molecule?
**A.** Its pKi is 7.64.

**Q.** What about the “times more potent at inhibiting EP24.15 than EP24.16 (selectivity)” value [3] of the same molecule?
**A.** Its value is 20-30 fold.

**Q.** What about the “retention of activity after incubation in tissues (stability)” value [4] of the same molecule?
**A.** Its value is “retains its activity after prolonged incubation in various tissues”.

**Q.** Which “potentiation of antinociceptive effects of co-administered opioid peptides” value ([5]; co-administered with Met-enkephalin-Arg-Gly-Leu and dynorphin A1-8) does the source give for “N-[1-(R,S)-carboxy-3-phenylpropyl]-Ala-Ala-Tyr-p-aminobenzoate [cFP]” here?
**A.** Its value is “potentiate the antinociceptive effects”.

**Q.** And the antinociception ([5]; intracerebroventricular administration, time and dose-dependent)?
**A.** Its antinociception is “significant antinociception”.
